In ChEMBL document CHEMBL2440064, “Synthesis and biological evaluation of 2-amino-5-aryl-3-benzylthiopyridine scaffold based potent c-Met inhibitors” (Bioorg Med Chem, 2013) one finds inhibition, IC50 and inhibition in vivo data, which are given here for five compounds.

Usually IC50 stands for the midpoint of a concentration-inhibition curve. High values mean a need for much substance, low ones inhibition by little substance.

The target in assay [1] is T1, Hepatocyte growth factor receptor (Homo sapiens, UniProt P08581). Put plainly: Inhibition of c-Met in gefitinib-resistant human HCC827 cells assessed as inhibition of p44/42 phosphorylation at 0.5 uM after 2 hrs by Western blotting analysis. Type of assay: cell-based. In short, it runs like this:
(§1)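 Cells grown to exponential phase, treated with compound 2 h at 37°C, lysed in 1× SDS sample buffer, resolved on 10% SDS-PAGE and transferred to nitrocellulose for immunoblotting.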
A general note: A western blot detects proteins with antibodies after separation by electrophoresis.

Assay [2] deals with T1, Hepatocyte growth factor receptor. Nature of the assay: Inhibition of c-Met phosphorylation in gefitinib-resistant human HCC827 cells at 0.5 uM after 2 hrs by Western blotting analysis. It counts as cell-based. In short, it runs like this: as §1
For assay [3] the target is unchanged. Put plainly: Inhibition of c-Met in gefitinib-resistant human HCC827 cells assessed as inhibition of AKT phosphorylation at 0.5 uM after 2 hrs by Western blotting analysis. It counts as cell-based. In short, it runs like this:
as §1

The target is the same in assay [4]. Nature of the assay: Inhibition of c-Met (unknown origin) using poly (Glu, Tyr) 4:1 as substrate after 60 mins by ELISA.
Assay [5] has the same target. Put plainly: Inhibition of c-Met (unknown origin) using poly (Glu, Tyr) 4:1 as substrate at 10 uM after 60 mins by ELISA. The essentials: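 ELISA on wells precoated with 20 µg/mL poly(Glu,Tyr)4:1. Purified kinase with 10 µmol/L ATP in 50 mM HEPES pH 7.4, 50 mM MgCl₂, 0.5 mM MnCl₂, 0.2 mM Na₃VO₄, 1 mM DTT; 1% DMSO vehicle. 60 min at 37°C. Phosphotyrosine detected with PY99 antibody, then HRP anti-mouse IgG and o-phenylenediamine/H₂O₂, A490. Inhibition = [1−(A490/A490 control)]×100%; IC50 from curves.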
(In an ELISA, binding on a coated surface is turned into a signal by an enzyme label.)

The next assay concerns HCT-116. Put plainly: Antiproliferative activity against human HCT116 cells after 72 hrs. The conditions noted are these: HCT-116, 72 h.
A further assay has as its system SK-MEL-28. Put plainly: Antiproliferative activity against human SK-MEL-28 cells after 72 hrs. To be noted: SK-MEL-28, 72 h.
Another assay deals with SK-OV-3. Put plainly: Antiproliferative activity against human SKOV3 cells after 72 hrs. To be noted: SK-OV-3, 72 h.
The subject of a further assay is MCF7. Nature of the assay: Antiproliferative activity against human MCF7 cells after 72 hrs. To be noted: MCF7, 72 h.
The test system of another assay is MDA-MB-231. Nature of the assay: Antiproliferative activity against human MDA-MB-231 cells after 72 hrs. To be noted: MDA-MB-231, 72 h.
A further assay deals with NCI-H441. Put plainly: Antiproliferative activity against human NCI-H441 cells after 72 hrs. To be noted: NCI-H441, 72 h.
The next assay deals with NCI-H661. Nature of the assay: Antiproliferative activity against human NCI-H661 cells after 72 hrs. The conditions noted are these: NCI-H661, 72 h.
Assay [6] is described as follows: Antiproliferative activity against human EBC1 cells after 72 hrs. The conditions noted are these: EBC-1, 72 h.
A further assay deals with SNU-5. Nature of the assay: Antiproliferative activity against human SNU5 cells after 72 hrs. To be noted: SNU-5, 72 h.
Another assay deals with MKN-45. Nature of the assay: Antiproliferative activity against human MKN45 cells after 72 hrs. The conditions noted are these: MKN-45, 72 h.
For the next assay, the system named is NIH3T3. Nature of the assay: Antitumor activity against mouse NIH/3T3 cells expressing TPR/Met allografted in mouse assessed as tumor growth inhibition at 50 mg/kg, po qd administered for 2 weeks measured twice per week relative to vehicle-treated control. It counts as functional. The conditions noted are these: NIH3T3, 336 h, read-out: TGI. The essentials: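 Tumor fragments (1 mm³) implanted s.c. in right flank of nude mice by trocar. Randomized at 100–150 mm³ tumor volume. Dosed orally 7 days/week for 2 weeks; vehicle controls. Calipers twice weekly; TV = length×width²/2. Inhibition = 100%×{1−[(T day14−T day0)/(C day14−C day0)]}. n = 6/group, Student's t-test.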

The source made the active and inactive calls. No cut-off for these calls is given here.

T1 sequence (P08581 whole entry): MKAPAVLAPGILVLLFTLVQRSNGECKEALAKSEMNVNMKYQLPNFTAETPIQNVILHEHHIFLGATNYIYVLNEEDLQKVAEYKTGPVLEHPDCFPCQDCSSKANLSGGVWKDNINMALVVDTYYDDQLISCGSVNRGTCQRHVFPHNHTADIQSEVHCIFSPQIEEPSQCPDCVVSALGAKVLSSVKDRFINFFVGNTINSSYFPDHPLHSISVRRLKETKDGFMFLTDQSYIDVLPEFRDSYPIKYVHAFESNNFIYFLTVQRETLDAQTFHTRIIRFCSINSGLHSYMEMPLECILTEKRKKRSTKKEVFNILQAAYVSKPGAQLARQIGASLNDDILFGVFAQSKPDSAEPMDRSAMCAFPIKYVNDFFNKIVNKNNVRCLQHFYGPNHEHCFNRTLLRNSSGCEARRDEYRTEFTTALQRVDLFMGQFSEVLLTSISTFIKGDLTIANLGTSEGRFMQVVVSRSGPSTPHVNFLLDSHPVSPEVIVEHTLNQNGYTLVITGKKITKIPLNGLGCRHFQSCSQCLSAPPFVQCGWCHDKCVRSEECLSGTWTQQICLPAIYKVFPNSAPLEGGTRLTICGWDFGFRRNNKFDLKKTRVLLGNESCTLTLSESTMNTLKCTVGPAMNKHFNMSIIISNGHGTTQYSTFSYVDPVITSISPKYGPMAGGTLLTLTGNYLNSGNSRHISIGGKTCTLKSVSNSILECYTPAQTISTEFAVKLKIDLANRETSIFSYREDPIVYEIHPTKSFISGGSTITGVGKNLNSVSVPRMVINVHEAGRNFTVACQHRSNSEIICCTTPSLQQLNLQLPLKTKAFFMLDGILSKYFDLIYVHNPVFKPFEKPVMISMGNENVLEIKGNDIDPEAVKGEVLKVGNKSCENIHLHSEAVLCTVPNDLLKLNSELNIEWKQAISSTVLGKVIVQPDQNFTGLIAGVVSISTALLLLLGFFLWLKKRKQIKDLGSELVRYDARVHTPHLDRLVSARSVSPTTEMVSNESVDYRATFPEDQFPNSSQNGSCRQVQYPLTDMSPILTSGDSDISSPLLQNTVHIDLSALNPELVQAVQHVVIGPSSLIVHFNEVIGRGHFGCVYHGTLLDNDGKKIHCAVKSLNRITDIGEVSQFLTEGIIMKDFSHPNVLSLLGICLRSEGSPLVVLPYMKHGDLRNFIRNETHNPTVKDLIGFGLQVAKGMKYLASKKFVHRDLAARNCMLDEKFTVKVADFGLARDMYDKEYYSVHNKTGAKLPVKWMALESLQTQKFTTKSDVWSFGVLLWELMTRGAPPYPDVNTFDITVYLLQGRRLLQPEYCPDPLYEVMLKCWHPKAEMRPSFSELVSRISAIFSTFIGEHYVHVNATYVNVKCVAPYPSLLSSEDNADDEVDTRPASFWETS

As for `COc1cc2ncnc(Nc3ccc(F)c(Cl)c3)c2cc1OCCCN1CCOCC1`, the inhibition result in [1] and in assay [3] was “inactive” in each case. Also, the inhibition entry in [2] is “Active”.
As to `C[C@H](Sc1cc(-c2cnn(C3CCNCC3)c2)cnc1N)c1c(Cl)ccc(F)c1Cl`, the IC50 in assay [4] worked out at 0.171 µM.
On to `CC(NS(=O)(=O)c1cc(-c2cnn(C3CCNCC3)c2)cnc1N)c1c(Cl)ccc(F)c1Cl` (configuration not stated), for which the IC50 in [5] was greater than 10 µM.
For `CC(Sc1cc(-c2cnn(C3CCNCC3)c2)cnc1N)c1c(Cl)ccc(F)c1Cl` (racemic), the half-maximal inhibitory concentration (IC50) in assay [4] was determined as 0.0164 µM.
As for `C[C@@H](Oc1cc(-c2cnn(C3CCNCC3)c2)cnc1N)c1c(Cl)ccc(F)c1Cl` [CRIZOTINIB], the IC50 in the assay on HCT-116 stood at 14.8 µM; in the assay on SK-MEL-28, 11 µM; in the assay on SK-OV-3, 12.8 µM; in the assay on MCF7, 9.58 µM; in the assay with MDA-MB-231, 10.8 µM; in the assay with NCI-H441, 17.2 µM. Besides, the IC50 came out at 11.5 µM in the assay with NCI-H661, 0.023 µM in assay [6], 0.016 µM in the assay with SNU-5 and 0.013 µM with MKN-45. Moreover, the inhibition in vivo at 50 mg/kg with NIH3T3 stood at 82.4%.
